These results are taken from publication PMC3825517 (Nature structural & molecular biology, 2013).

The Kd is a measure of binding affinity in units of concentration. The low end stands for higher affinity, the high end for lower affinity.

The target of test [1] is T1, DinF-BH (Halalkalibacterium halodurans, UniProt Q9KAX3).
T1 sequence (Q9KAX3 1-464): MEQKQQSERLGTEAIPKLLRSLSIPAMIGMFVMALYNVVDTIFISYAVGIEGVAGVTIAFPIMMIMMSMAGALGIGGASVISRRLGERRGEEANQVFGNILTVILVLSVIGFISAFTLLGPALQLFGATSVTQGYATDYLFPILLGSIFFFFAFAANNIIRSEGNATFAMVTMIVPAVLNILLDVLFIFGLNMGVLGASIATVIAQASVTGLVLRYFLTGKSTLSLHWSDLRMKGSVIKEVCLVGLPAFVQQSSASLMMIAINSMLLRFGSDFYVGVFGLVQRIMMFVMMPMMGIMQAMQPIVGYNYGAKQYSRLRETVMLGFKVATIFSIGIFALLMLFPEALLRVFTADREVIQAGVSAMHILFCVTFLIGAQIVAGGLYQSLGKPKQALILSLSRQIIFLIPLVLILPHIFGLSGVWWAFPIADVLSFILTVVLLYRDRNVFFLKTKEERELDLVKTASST
Description: Fluorescence polarization assay of R6G binding to purified DinF-BH. Further details: species or system Bacillus halodurans. (Polarisation of emitted light reports the rotation of a fluorescent probe.)

Test [2] deals with T1, DinF-BH. The experiment in a line: Fluorescence measurement of H+-release upon drug binding. In kind it is biochemical, Bacillus halodurans. The conditions noted are these: 4 μM protein, 250 μM TPP, fluoresceine pH indicator, repeated three times. The method, boiled down:
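Purified transporter was dialysed against 10% (vol/vol) glycerol, 50 mM NaCl and 0.03% (wt/vol) DDM, then diluted to 4 μM in the same buffer with 2 μM fluoresceine as pH indicator. The sample was stirred, and fluorescence was read at excitation 494 nm and emission 521 nm. TPP was added to 250 μM. Three repeats.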

Test [3] deals with T1, DinF-BH. Description: Drug-H+ antiport assay in everted membrane vesicles containing DinF-BH. The note with it: 250 μM TPP, acridine orange fluorescence. In kind it is biochemical, Bacillus halodurans.
The next test concerns NorM-NG. Description: Drug-H+ antiport assay in everted membrane vesicles containing NorM-NG. In kind it is biochemical, Neisseria gonorrhoeae. The note with it: 250 μM TPP, acridine orange fluorescence.
In another test the target is T2, DinF-BH D40N mutant (Halalkalibacterium halodurans, UniProt Q9KAX3, D40N).
T2 sequence (Q9KAX3 1-464 D40N): T1 sequence (Q9KAX3 1-464)
Description: Fluorescence polarization assay of R6G binding to purified D40N mutant. Further details: species or system Bacillus halodurans. The method, boiled down: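 Each protein concentration was read after a 10-min incubation. Kd comes from the binding isotherm, three titrations, SD. For pH dependence the binding solutions spanned pH 5.5–9.0, fitted to Kd = (1 + [H+]/Ki)Kmin.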

Regarding `C(=NC1CCCCC1)=NC1CCCCC1` [dicyclohexylcarbodiimide], the “effect of treatment of DinF-BH on the binding of R6G” value on DinF-BH [1] (treatment of DinF-BH with the chemical) is recorded as “abolished the binding of R6G”.
For `c1ccc([P+](c2ccccc2)(c2ccccc2)c2ccccc2)cc1` [TPP, tetraphenylphosphonium], the “stoichiometry of H+ released per DinF-BH upon drug binding” value at DinF-BH [2] was 1.00 ± 0.07 H^+ per DinF-BH. On DinF-BH [3], the “H+ efflux (fluorescence dequenching) on addition of substrate, DinF-BH vesicles” value is on record as “elicited efflux of H^+”. For the same molecule, in the test with NorM-NG, the “H+ efflux (fluorescence dequenching) on addition of substrate, NorM-NG vesicles” value is on record as “no response”.
As to `CC/N=c1\cc2oc3cc(NCC)c(C)cc3c(-c3ccccc3C(=O)OCC)c-2cc1C` [R6G, rhodamine 6G], the Kd at DinF-BH [1] worked out at 3.1 ± 0.4 µM; on DinF-BH D40N mutant, 107 ± 4.1 µM.
